Rows were chosen to be rich in hits. Some 1.3% of all compounds tested hit in one or more screens of this group.
TbHK1 inh: T. brucei hexokinase 1 inhibition; 0.11% of 220,000 active; inhibition, % at 10 µM; recombinant TbHK1, G6PDH-coupled NADH A340; AID 1430;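 active = inhibition of 50% or more in the single-dose primary screen; inactive = inhibition below 50%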
PfGluPho inh: PfG6PD (Plasmodium falciparum) enzyme inhibition; 0.78% of 350,000 active; PfGluPho enzyme, NADPH resazurin-diaphorase fluorescence; inhibition, % at 20 µM; AID 504690;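 active = inhibition reaching at least a set limit at 20 µM in the primary screen, cut at about 59% in these data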;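 note: 0% = DMSO wells with substrate and 100% = DMSO wells lacking glucose-6-phosphate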
HKDC1 inhibitor: inhibitors of human hexokinase HKDC1. Q2TB90. inhibition, % at 20 µM. 0.16% of 340,000 active. recombinant HKDC1, G6PDH/diaphorase resazurin coupled fluorescence;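 active = inhibition above about 35% when tested at 20 µM, limit read from the data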;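 note: plate controls were DMSO wells with enzyme for no effect and DMSO wells lacking enzyme for full effect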
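Assay system: recombinant HKDC1 hexokinase; detection: coupled resazurin fluorescence, excitation 525 nm, emission 613 nm; benchmarks: DMSO-plus-enzyme-mix negative control, buffer-substituted positive control; compound dosing: single 20 µM dose; schedule: 90 min at room temperature in dark; also added: glucose plus 1 mM ATP as hexokinase substrates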
Diaph inh CS: diaphorase inhibition or chemical oxidation counter-screen; diaphorase resazurin-to-resorufin fluorescence, NADH, 16 min; bacterial (C. kluyveri) enzyme, not human; inhibition, % at 20 µM; 0.69% of 190,000 active; AID 1217;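 active = primary screen inhibition at 20 µM above a set limit, cut at about 50% in these data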;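 note: plate controls were DMSO with full reaction for no effect and wells lacking NADH for full effect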
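System: Diaphorase enzyme from Clostridium kluyveri | Amount: Enzyme working solution with 0.14 U/mL diaphorase | Benchmarks: No-NADH positive control and DMSO neutral control | Signal: Fluorescence of resorufin formed from resazurin, Ex 544/Em 590 nm | Schedule: 16-min room-temperature incubation before reading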
G6PDH CS: inhibits Leuconostoc G6PDH, flagging false hits in G6PDH-based assays. Purified L. mesenteroides G6PDH, diaphorase/resazurin coupled fluorescence, 45 min. inhibition, % at 5 µM. 0.12% of 200,000 active; in the data active = inhibition above about 50%
Diaph act CS: counter-screen for diaphorase-based assays: diaphorase activators and chemical reducers; 0.005% of 190,000 active; activation factor at 20 µM; AID 1229; Diaphorase/resazurin coupled assay, resorufin fluorescence, 16 min; hits give high values; 1 = vehicle wells, 0 = NADH-free wells;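 active = diaphorase activity raised at least twofold by the compound at 20 µM; inactive = activation factor below 2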
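Material: purified diaphorase enzyme from Clostridium kluyveri; Also added: 0.114 mM NADH and 0.1 mM resazurin, final amounts; Doses: single compound dose of 20 µM, 1% DMSO final; Times: 16 min enzyme reaction, ambient temperature; Detection: resorufin fluorescence, excitation 544 nm, emission 590 nm; Measure: increased resorufin signal from activators or reducing compounds.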
HKDC1 act conf2: HKDC1 (human) activation, single-dose confirmed. shares compounds with HKDC1 inhibitor. 14% of 740 active. recombinant HKDC1, G6PDH/diaphorase resazurin fluorescence; hits give low values. AID 504708. inhibition, % at 20 µM;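 active = inhibition at or below a set negative limit, negative inhibition meaning the enzyme was activated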
* = called active by the depositor.

For O=c1c2ccccc2nc(/C=C/c2cccnc2)n1Cc1ccccc1 the results were TbHK1 inh -18, PfGluPho inh 25, HKDC1 inhibitor 81*, Diaph inh CS 14, G6PDH CS 10, Diaph act CS 0.9 and HKDC1 act conf2 61.
`Cc1cc(C)n2cc(CSc3nnc(-c4ccccc4)c(-c4ccccc4)n3)nc2n1` gave PfGluPho inh 29, HKDC1 inhibitor 38* and HKDC1 act conf2 38.
For O=C(O)CC1(CC(=O)Nc2ccc(Oc3cccc(C(F)(F)F)c3)nc2)CCCC1 the results were TbHK1 inh -3, PfGluPho inh -3 and HKDC1 inhibitor -2.
COC(=O)c1cccc(NC(=O)CCNC(=O)c2ccc([N+](=O)[O-])cc2)c1 was read as TbHK1 inh -6, PfGluPho inh -2, HKDC1 inhibitor -9, Diaph inh CS 10, G6PDH CS 10 and Diaph act CS 0.9.
For S=C1SCN(Cc2ccco2)CN1Cc1ccco1 the results were TbHK1 inh 17, PfGluPho inh 10 and HKDC1 inhibitor 2.
For COc1ccc2nc3cc(Cl)ccc3c(C#N)c2c1 the results were TbHK1 inh -8, PfGluPho inh 3 and HKDC1 inhibitor -1.
`CNC(=O)CN1C(=O)c2cccc3cccc1c23` gave TbHK1 inh -23, PfGluPho inh -6, HKDC1 inhibitor 7, Diaph inh CS -14, G6PDH CS 6 and Diaph act CS 1.1.
For O=S(=O)(c1cccc(COc2ccc(Cl)cc2Cl)c1)N1CCOCC1 the results were PfGluPho inh 23, HKDC1 inhibitor 39* and HKDC1 act conf2 -37.
For Cc1ccc(NC(=O)c2ccc(C)cc2)cc1 the results were PfGluPho inh 38 and HKDC1 inhibitor 1.
For COc1cccc(C(=O)COC(=O)COc2c(C)cc(C)cc2C)c1 the results were PfGluPho inh -8 and HKDC1 inhibitor 3.
COc1ccc(NS(=O)(=O)c2cccc(NC(=O)COc3ccccc3[N+](=O)[O-])c2)cc1 was read as PfGluPho inh -2 and HKDC1 inhibitor 1.
Screening CNc1nc(Sc2ccc(C)cc2)cc(C(F)(F)F)n1 returned TbHK1 inh -5, PfGluPho inh 5, HKDC1 inhibitor 16, Diaph inh CS 29, G6PDH CS -1 and Diaph act CS 0.7.
COc1ccc(OC)c2[nH]c(=O)c(CCNC(=O)c3ccc(S(=O)(=O)N4CCCC4)cc3)cc12 was read as TbHK1 inh -3, PfGluPho inh 14, HKDC1 inhibitor 33, Diaph inh CS 51*, G6PDH CS 5, Diaph act CS 0.5 and HKDC1 act conf2 32.
Screening COc1ccc2c(c1)CCc1c(C(=O)N3CCCc4ccccc43)noc1-2 returned TbHK1 inh 5, PfGluPho inh -13, HKDC1 inhibitor 38*, Diaph inh CS 37, G6PDH CS -26, Diaph act CS 0.6 and HKDC1 act conf2 -26.
For Cn1c2ccccc2c(=O)c2cc(C#CC3=CCCCC3)ccc21 the results were PfGluPho inh 33 and HKDC1 inhibitor 15.
O=C(CSc1n[nH]c(=O)[nH]c1=O)Nc1ccc2c(c1)C(=O)c1ccccc1C2=O was read as TbHK1 inh 2, PfGluPho inh -22, HKDC1 inhibitor 52* and HKDC1 act conf2 14.
`Cc1cc(C)n2nc(C(=O)N3CCCC(N4CCN(c5ccccc5C)CC4)C3)cc2n1` (stereo not given) gave PfGluPho inh 39 and HKDC1 inhibitor 18.
CCN(CC)S(=O)(=O)c1ccc(C(=O)NCCc2cc3c(OC)ccc(OC)c3[nH]c2=O)cc1 was read as TbHK1 inh -7, PfGluPho inh 29, HKDC1 inhibitor 28, Diaph inh CS 24, G6PDH CS 14 and Diaph act CS 0.8.
For O=C(/C=C/c1ccoc1)c1ccccc1O the results were TbHK1 inh 26, PfGluPho inh -11, HKDC1 inhibitor -1, Diaph inh CS 20, G6PDH CS 6 and Diaph act CS 0.8.
